In the library only some 1.9% were active in any assay of this set; here they are far more common.
PglD inh – C. jejuni PglD acetyltransferase inhibitors, primary screen, biochemical, DTNB colorimetric, single point; 0.098% of 360,000 active; UDP-N-acetylbacillosamine N-acetyltransferase PglD (Campylobacter jejuni); AID 602405, 2012; inhibition, % at 12.5 µM; purified PglD enzyme, DTNB colorimetric CoA detection; in the data active means inhibition above about 16%, passing the limit was not always enough
Cneo AK release – Cryptococcus neoformans cell lysis inducers, primary screen, AK release luminescence, single concentration. 0.2% of 360,000 active. C. neoformans lysis, adenylate kinase release luminescence, 4 h; normalised: neutral wells 0, clomiphene wells 100. AID 651654, 2012. lysis activity, % at 15 µM;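 active means mean lysis activity across replicates of at least 80%, whatever share of replicates individually reach that level; inactive means mean lysis activity below 80%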
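Schedule: static 4 h at 37 °C with compound, 1 h detection; system: C. neoformans cells; benchmarks: Clomiphene as positive control; buffer or medium: fresh YPD medium; measure: luminescence rise reflecting yeast cell lysis; measured by: luminescent adenylate kinase detection reagent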
RAD52 anneal inh – RAD52 DNA annealing inhibitors, primary screen, biochemical, FRET, single point, set 2. DNA repair protein RAD52 homolog (Homo sapiens), P43351. recombinant RAD52 DNA annealing, FRET fluorescence. 0.46% of 360,000 active. inhibition, % at 18.7 µM;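 active means every replicate showing at least 50% inhibition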
RAD54 branch – inhibitors of human RAD54 branch migration, primary screen, biochemical, fluorescence, single point; DNA repair and recombination protein RAD54-like (Homo sapiens), Q92698; RAD54 Holliday junction branch migration, FAM/BHQ fluorescence; inhibition, % at 10.4 µM; 0.14% of 360,000 active; AID 602329, 2012;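 active means mean normalized replicate activity at least 40 and at least half of replicates scoring 40 or more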;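 further: 0% = median of neutral control wells and 100% = median of positive control wells; inhibitors cause a drop in the FAM fluorescence signal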
Target sequence (Q92698 whole entry, looked up): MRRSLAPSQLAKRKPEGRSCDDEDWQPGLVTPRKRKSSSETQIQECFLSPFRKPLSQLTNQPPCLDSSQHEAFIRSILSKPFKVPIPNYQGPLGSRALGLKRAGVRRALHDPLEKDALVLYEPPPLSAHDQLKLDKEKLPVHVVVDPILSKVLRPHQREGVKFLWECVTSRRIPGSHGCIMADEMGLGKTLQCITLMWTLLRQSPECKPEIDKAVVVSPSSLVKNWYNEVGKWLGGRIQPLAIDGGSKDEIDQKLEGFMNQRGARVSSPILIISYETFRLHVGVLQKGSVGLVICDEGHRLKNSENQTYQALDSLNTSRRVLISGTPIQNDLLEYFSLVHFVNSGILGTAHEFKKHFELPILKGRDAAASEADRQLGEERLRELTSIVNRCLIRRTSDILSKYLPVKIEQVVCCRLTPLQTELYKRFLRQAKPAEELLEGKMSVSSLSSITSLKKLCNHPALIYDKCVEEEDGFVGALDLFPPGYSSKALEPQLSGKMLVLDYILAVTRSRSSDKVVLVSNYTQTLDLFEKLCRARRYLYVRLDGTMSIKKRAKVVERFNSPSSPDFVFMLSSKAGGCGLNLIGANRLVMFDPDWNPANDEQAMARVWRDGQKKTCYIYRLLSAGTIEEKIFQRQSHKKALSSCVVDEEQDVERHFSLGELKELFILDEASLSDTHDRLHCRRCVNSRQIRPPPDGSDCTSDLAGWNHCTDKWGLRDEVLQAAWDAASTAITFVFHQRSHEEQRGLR
rRNA inh HTS – reduced GFP signal of wild-type E. coli, primary screen, bacterial rRNA inhibitor project, GFP/RFP fluorescence, OD600, single point. E. coli WT GFP vs humanized-ribosome RFP mutants, 24 h; hits give low values; DMSO median 0, no signal -100. GFP signal change (wild-type ribosome), % (test concentration not listed). 1.6% of 350,000 active. AID 720706, 2013;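 active means significant combined selectivity score with lowered wild-type GFP, culture density cut under 30%, mutant RFP and density less affected; inactive means any of these conditions unmet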
The depositor's hits bear a star.

O=C(O)COc1ccc(/C=C/c2ccc3cccc([N+](=O)[O-])c3n2)cc1 was read as PglD inh -1, Cneo AK release -2, RAD52 anneal inh 4, RAD54 branch -14 and rRNA inh HTS -36.
N#Cc1ccc(OCC(=O)N2CCN(S(=O)(=O)c3ccc(Cl)s3)CC2)cc1 was read as PglD inh -3, Cneo AK release 0, RAD52 anneal inh -33, RAD54 branch -9 and rRNA inh HTS -20*.
`C[C@@H]1CCCCO[C@@H](CN(C)Cc2ccc(Cl)c(Cl)c2)[C@H](C)CN([C@@H](C)CO)C(=O)c2cc(NC(=O)Nc3ccc(C(F)(F)F)cc3)ccc2O1` gave PglD inh 0, Cneo AK release 1, RAD52 anneal inh 6, RAD54 branch 1 and rRNA inh HTS -1.
Screening CCCN1C[C@H](C)[C@@H](OC)CN(C)C(=O)c2cc(NC(=O)c3cccc(F)c3)ccc2OC[C@H]1C returned PglD inh -2, Cneo AK release 117*, RAD52 anneal inh 7, RAD54 branch -6 and rRNA inh HTS -2.
CC1(C)CC(=O)C=C(c2ccc(COC(=O)c3ccccc3)cc2)C1=O was read as PglD inh -4, Cneo AK release 0, RAD52 anneal inh -14, RAD54 branch -2 and rRNA inh HTS -20*.
For COc1cccc(NC(=O)c2ccc(-c3ccccc3[N+](=O)[O-])o2)c1 the results were RAD52 anneal inh -11 and rRNA inh HTS -43.
Screening S=C(NCCc1ccccn1)Nc1cc(Cl)cc(Cl)c1 returned RAD52 anneal inh 5 and rRNA inh HTS -32*.
Screening O=C(CCCNC(=O)c1ccc(Cl)cc1)Nc1ncccc1O returned PglD inh -3, Cneo AK release 1, RAD52 anneal inh -5, RAD54 branch 5 and rRNA inh HTS -8.
Screening Cc1ccc(-c2cc(-c3n[nH]c(=S)o3)c3ccccc3n2)cc1 returned RAD52 anneal inh -18 and rRNA inh HTS -18*.
For C[C@@H]1CN([C@H](C)CO)C(=O)c2cc(NC(=O)c3ccccc3)ccc2O[C@@H](C)CCCCO[C@H]1CN(C)Cc1ccc(C(=O)O)cc1 the results were PglD inh -2, Cneo AK release -2, RAD52 anneal inh -10, RAD54 branch 1 and rRNA inh HTS 0.
CO[C@H]1CC[C@H]2CCOc3c(C#N)cccc3C(=O)N(C)C[C@@H](C)C(=O)N(C)C[C@H]1O2 was read as PglD inh 6, Cneo AK release 88*, RAD52 anneal inh 8, RAD54 branch -4 and rRNA inh HTS 4.
`COc1ccc(S(=O)(=O)Nc2ccc3c(c2)C(=O)N([C@H](C)CO)C[C@@H](C)[C@H](CN(C)S(=O)(=O)c2ccc(OC)cc2)OCCCC[C@@H](C)O3)cc1` gave PglD inh 2, Cneo AK release -8, RAD54 branch -8 and rRNA inh HTS -1.
Screening Cc1c(C(=O)NN)nn(-c2ccc(Cl)cc2)c(=O)c1C#N returned RAD52 anneal inh -24 and rRNA inh HTS -16*.
For Cc1cccc(C)c1OCC(O)CN1CCN(c2ccccn2)CC1 (stereo not given) the results were RAD52 anneal inh -11 and rRNA inh HTS -8.
`Cc1noc(C)c1NC(=O)N[C@@H]1C=C[C@@H](CC(=O)N2CCCCC2)O[C@H]1CO` gave PglD inh 0, Cneo AK release -7, RAD52 anneal inh 4, RAD54 branch -5 and rRNA inh HTS 6.
O=C1N[C@H](Cc2ccccc2)COCn2nncc2CC[C@@H]1Cc1ccccc1 was read as Cneo AK release 4 and rRNA inh HTS 1.
`CO[C@H]1CC[C@@H]2CCOc3c(C#N)cccc3C(=O)N(C)C[C@H](OC)[C@@H](C)C(=O)N(C)C[C@@H]1O2` gave PglD inh 0, Cneo AK release 86*, RAD52 anneal inh 1, RAD54 branch 2 and rRNA inh HTS 1.
For COc1ccccc1C#Cc1ccc2c(c1)O[C@H](CN(C)C(C)=O)[C@H](C)CN([C@@H](C)CO)S2(=O)=O the results were PglD inh -3, Cneo AK release 104*, RAD52 anneal inh -3, RAD54 branch 8 and rRNA inh HTS -3.
Screening CNc1snc(C)c1C(=O)OC(C)C(=O)c1ccc(F)cc1 (stereo not given) returned PglD inh -6, Cneo AK release -1, RAD52 anneal inh -23, RAD54 branch 7 and rRNA inh HTS -24*.
Screening Fc1cnc(Cl)nc1N1CCN(c2ccccc2)CC1 returned RAD52 anneal inh 3 and rRNA inh HTS -23*.
CCCCOc1ccc(N=Nc2ccc(N)nc2N)cn1 was read as PglD inh 1, Cneo AK release -1, RAD52 anneal inh -13, RAD54 branch 2 and rRNA inh HTS -25*.
`O=C(O)c1cc(S(=O)(=O)Nc2ccccc2Cc2ccccc2)ccc1Cl` gave PglD inh -4, Cneo AK release -3, RAD52 anneal inh -13, RAD54 branch 9 and rRNA inh HTS -6.
For COc1ccc(S(=O)(=O)Nc2ccc3c(c2)C(=O)N([C@H](C)CO)C[C@@H](C)[C@@H](CN(C)Cc2ccncc2)OCCCC[C@@H](C)O3)cc1 the results were PglD inh -1, Cneo AK release 0, RAD52 anneal inh 17, RAD54 branch -1 and rRNA inh HTS -1.
`C[C@@H]1CCCCO[C@H](CN(C)C(=O)c2ccncc2)[C@@H](C)CN([C@@H](C)CO)C(=O)c2cc(NC(=O)Cc3ccccc3)ccc2O1` gave PglD inh -2, Cneo AK release 0, RAD52 anneal inh -7, RAD54 branch -25 and rRNA inh HTS -3.
For C[C@@H]1CCCCO[C@@H](CN(C)Cc2ccc3c(c2)OCO3)[C@@H](C)CN([C@H](C)CO)C(=O)c2cc(NS(=O)(=O)c3ccc(F)cc3)ccc2O1 the results were PglD inh -4, Cneo AK release 113*, RAD52 anneal inh 14, RAD54 branch 5 and rRNA inh HTS 10.
CC(C)NC(=O)Nc1ccc2c(c1)C(=O)N([C@@H](C)CO)C[C@@H](C)[C@@H](CN(C)S(=O)(=O)c1ccc(Cl)cc1)OCCCC[C@@H](C)O2 was read as PglD inh -1, Cneo AK release 102*, RAD52 anneal inh -57, RAD54 branch -2 and rRNA inh HTS -4.
Screening C/C=C/c1ccc(C2[C@H]3CNC[C@@H]2N3Cc2ccc3c(c2)OCO3)cc1 (stereo not given in full) returned rRNA inh HTS -3.
C[C@@H]1CCCCO[C@@H](CN(C)Cc2ccc3c(c2)OCO3)[C@@H](C)CN([C@@H](C)CO)C(=O)c2cc(NC(=O)Nc3ccc(C(F)(F)F)cc3)ccc2O1 was read as PglD inh 2, Cneo AK release 2, RAD52 anneal inh 46 and RAD54 branch -2.
O=C1C(=O)c2c(C(=O)c3ccccc3)coc2-c2ccccc21 was read as PglD inh -4, Cneo AK release -3, RAD52 anneal inh -6, RAD54 branch -2 and rRNA inh HTS -44*.
